AHR activator: human AHR activation. P35869. AHR-responsive luciferase reporter cells, luminescence. activation, % at 5 µM. actives 2.5% (n = 320,000). AID 2796; in the data active means activation above about 47%;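 further: 0% = vehicle wells and 100% = reference agonist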
GAA850 FXN act: activators of GAA850 frataxin (FXN) promoter; actives 0.56% (n = 360,000); HEK293 lucGAA850 FXN promoter luciferase reporter, 24 h; percent of 10 µM SAHA response; AID 540364; activation, % at 6 µM;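 active means activation above the average of all compounds screened plus 3 SD, cutoff fixed separately per campaign, cut at about 7.5% in these data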;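 further: 0% = DMSO wells and 100% = 10 µM SAHA wells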
SR-BI uptake up: SR-BI HDL lipid transfer activation | actives 0.096% (n = 320,000) | activation, % at 12.5 µM | CHO ldlA[mSR-BI] cells, DiI-HDL uptake fluorescence, 3 h; 100 = double the neutral-control signal;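 active means mean replicate activation of at least 60% and every replicate at or above 60%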;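 further: 0% = median plate neutral-control signal and 100% = twice that signal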
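Material: SR-BI-overexpressing, LDLR-lacking CHO cells; schedule: compound exposure 3 h, 37 °C; reagent: DiI-labelled HDL at 10 µg/mL final; technique: bottom-read fluorescence, 550/595 nm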
SR-BI DiI inh: mouse SR-BI HDL lipid transfer inhibition; AID 488896; actives 0.96% (n = 320,000); ldlA[mSR-BI] CHO cells, DiI-HDL uptake fluorescence, 3 h; inhibition, % at 12.5 µM;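 active means mean replicate inhibition of at least 70% and a set share of replicates each scoring 70 or more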;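 further: 0% = median of neutral control wells and 100% = median of positive control wells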
Target sequence (Q61009 whole entry, looked up): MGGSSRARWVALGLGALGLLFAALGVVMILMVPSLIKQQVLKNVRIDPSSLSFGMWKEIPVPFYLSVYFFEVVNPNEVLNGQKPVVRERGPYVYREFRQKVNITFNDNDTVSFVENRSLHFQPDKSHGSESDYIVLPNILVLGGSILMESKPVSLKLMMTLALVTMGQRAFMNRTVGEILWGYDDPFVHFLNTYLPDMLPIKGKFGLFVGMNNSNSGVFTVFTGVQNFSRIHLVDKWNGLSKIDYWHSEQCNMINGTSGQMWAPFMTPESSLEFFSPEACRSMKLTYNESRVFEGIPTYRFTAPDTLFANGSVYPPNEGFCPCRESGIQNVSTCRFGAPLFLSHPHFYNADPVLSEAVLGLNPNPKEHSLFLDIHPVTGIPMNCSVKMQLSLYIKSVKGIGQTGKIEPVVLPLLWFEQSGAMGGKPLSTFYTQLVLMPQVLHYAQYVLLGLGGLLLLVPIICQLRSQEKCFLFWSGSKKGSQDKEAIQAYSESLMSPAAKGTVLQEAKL
JMJD2C inh: blocks human GASC-1 demethylase activity; GST-JMJD2C(1-420) H3K9me3 demethylation, DELFIA europium; actives 0.069% (n = 330,000); Q9H3R0; inhibition, % at 2.35 µM;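 active means more than half of a compound's replicate wells show inhibition beyond 50%, single wells judged on their own value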;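 further: signal counts dimethyl H3K9 product captured on neutravidin plate; 0% = median of DMSO wells and 100% = 0.3 times that DMSO median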
AHR act confirm: confirmation of human aryl hydrocarbon receptor activators; shares compounds with AHR activator; human cells, AHR-responsive luciferase reporter, luminescence; activation, % at 9 µM; actives 87% (n = 2,300); in the data active means activation above about 49%;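 further: HepG2 hepatoma cells carrying a DRE-driven firefly luciferase reporter; 0% = vehicle wells and 100% = reference agonist wells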
PXR counter: PXR activation, counter-screen for AHR activators; shares compounds with AHR activator; cell-based PXR reporter, luciferase luminescence; activation, % at 11.6 µM; actives 88% (n = 2,300); in the data active means activation above about 11%;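 further: human hepatoma DPX-2 cells expressing full-length human PXR; 0% = DMSO and 100% = reference agonist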
The depositor's hits bear a star; ? = inconclusive; · = no result shown. This is a sample that favours compounds with a hit; in the whole collection about 3.7% have one here.

SMILES	AHR activator	GAA850 FXN act	SR-BI uptake up	SR-BI DiI inh	JMJD2C inh	AHR act confirm	PXR counter
CCCCc1cc(=O)oc2c(C)c(OCC(=O)N3CCC(C(=O)O)(c4ccccc4)CC3)ccc12	17.6	-2.2	19.5	-19.5	?	·	·
CCOc1ccccc1C(=O)Nc1nncs1	14.6	0.0	25.4	-25.4	71.9	·	·
C[C@]12c3[nH]c4cc(-c5ccco5)ccc4c3CCN1C(=O)[C@@H](CC(=O)NCc1cccc(C(F)(F)F)c1)C[C@@H]2C(=O)N1CCCCC1	·	0.0	-5.7	5.7	·	·	·
CCCCNS(=O)(=O)c1ccc2nc(-c3cccnc3)cc(C(=O)NC3CCCC3)c2c1	-0.3	2.2	·	·	4.7	·	·
COc1ccc(NC(=O)c2ccco2)cc1NC(=O)c1ccccc1F	87.1*	-2.9	-48.0	48.0	-19.0	94.7*	11.6*
COc1cccc(-n2cc(-c3ccc(F)cc3)[nH]c2=S)c1	108.5*	4.8	-18.4	18.4	-19.3	12.4	51.9*
COc1ccc(-c2ccnc3nc(/N=C/N(C)C)nn23)cc1	10.1	·	·	·	42.6	·	·
Cc1cnc(NC(=O)CCCc2nc3ccccc3s2)s1	270.7*	-2.4	-18.2	18.2	-2.2	41.1	134.3*
Fc1ccc(Nc2cccc3nccnc23)cc1	137.4*	4.9	-2.8	2.8	-8.0	57.7*	13.1*
Cc1ocnc1C(=O)Nc1ccc(Cl)cc1	103.8*	3.8	27.4	-27.4	-2.4	66.1*	25.1*
CCCCC(=O)Nc1nc(C)c(-c2csc(Nc3cc(OC)ccc3OC)n2)s1	85.5*	-4.4	-83.0	83.0*	2.3	81.6*	57.6*
CCc1nc2ccc(C(=O)NCCc3ccccn3)cn2c1N(C)Cc1nccs1	·	-2.1	·	·	·	·	·
COc1cc(NC(=O)c2noc(C)c2[N+](=O)[O-])c(OC)cc1Cl	79.7*	-2.5	-43.2	43.2	13.8	102.1*	30.2*
Oc1ccc(/C=N/Nc2ncnc3nc[nH]c23)cc1	4.5	5.7	·	·	-1.4	·	·
COc1cc2c(cc1OC)/C(=C/c1ccc(Br)cc1)C(=O)OC2	84.8*	4.8	-9.3	9.3	-7.2	60.1*	14.6*
C=CCNc1nc(N2CCCC2)nc2ccccc12	83.8*	3.1	11.7	-11.7	-10.6	35.0	11.7*
O=[N+]([O-])c1c(C(Cl)Cl)nn(-c2ccccc2)c1N1CCCC1	5.6	-1.2	-23.7	23.7	2.9	·	·
O=C(Cc1cccs1)N[C@@H]1c2ccccc2CC[C@H]1OCc1ccccc1	·	2.5	14.9	-14.9	·	·	·
C/C(=N\Nc1ccc([N+](=O)[O-])cc1[N+](=O)[O-])c1ccc(-n2nncc2C(C)(C)C)cc1	120.4*	0.5	-66.7	66.7	5.3	77.8*	37.9*
Cc1cccc(NC(=S)N/N=C/c2ccc3c(c2)OCO3)c1	94.2*	-0.4	-0.4	0.4	-2.2	71.3*	86.8*
COC(=O)c1c(-c2ccc(OC)cc2)oc2ccc(-c3ccc(OC)nc3)cc12	-2.6	1.0	1.4	-1.4	-4.6	·	·
CCCS(=O)(=O)Nc1c(OC)ccc2c1c(C(=O)OCC)c(C)n2C	84.7*	-0.3	-2.8	2.8	-0.3	74.2*	118.9*
Cc1nc2c(=O)[nH]c(=S)n(C)c2nc1C	81.4*	0.4	35.0	-35.0	2.0	56.3*	4.0
Cc1ccc(/C=C2\C(=O)Nc3ccccc32)o1	22.2	2.2	12.4	-12.4	0.8	·	·
COc1cc(N)c(Cl)cc1NC(=O)c1ccccc1	94.3*	-1.9	-4.4	4.4	18.0	117.4*	14.9*
CN(C)CCNC(=O)C(=O)Nc1ccc2c(c1)N(S(=O)(=O)c1cccs1)CCC2	-2.3	-3.3	19.8	-19.8	36.0	·	·
Cc1ccc(-c2nnc(COC(=O)c3cc(=O)[nH]c4ccccc34)o2)cc1	2.5	-1.1	5.2	-5.2	3.6	·	·
COc1cc(C#Cc2c(-c3cncn3C)n(C)c3ccc(-c4ccc5cc[nH]c5c4)cc23)cc(OC)c1	105.7*	1.8	-6.4	6.4	20.6	82.5*	23.1*
O=C(Nc1cc(Cl)ccc1-n1cncn1)c1cccs1	83.7*	1.1	-0.8	0.8	-1.7	115.7*	20.5*

Assay outcomes from PubChem.
